Most compounds without a hit are left out; they make up all but 2.9% or so of the library.
SENP7 block = SENP7 protease inhibition; Q9BQF6; recombinant SENP7, Z-RLRGG-aminoluciferin luminescence, 40 min; inhibition, % at 5 µM; 330,000 compounds, 1.5% hits; AID 434973;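 active = inhibition above about 50% at the single test dose, limit read from the data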;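 also: plate controls were DMSO with enzyme for no effect and no enzyme buffer wells for full effect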
SENP1 FRET inh = SENP1 (human) catalytic domain inhibition; 360,000 compounds, 0.21% hits; AID 624204; inhibition, % at 10 µM; recombinant SENP1 catalytic domain, CyPet-SUMO1-YPet FRET cleavage; Q9P0U3;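 active = inhibition at least 30% at 10 µM, raw YFP signal under a set limit, fluorescence ratio 0.5 to 1.5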;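 also: 0% = enzyme with DMSO and 100% = no enzyme wells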
Target sequence (Q9P0U3 419-644 limits assumed): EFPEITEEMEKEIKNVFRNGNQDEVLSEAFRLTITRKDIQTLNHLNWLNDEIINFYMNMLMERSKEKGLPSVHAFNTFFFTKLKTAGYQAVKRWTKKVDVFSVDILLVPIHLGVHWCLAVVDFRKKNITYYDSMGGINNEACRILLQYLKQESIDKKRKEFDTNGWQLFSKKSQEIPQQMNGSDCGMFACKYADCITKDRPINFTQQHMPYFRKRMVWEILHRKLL
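Assay system: hSENP1 catalytic domain, recombinant. Amount: SENP1 enzyme, 20 pM final. Schedule: 50 min reaction, RT, dark. Technique: FRET, CFP and YFP emission. Control set: no-enzyme wells low, DMSO-plus-enzyme wells high control.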
SENP6 inh = SENP6 protease inhibition. 330,000 compounds, 1.8% hits. inhibition, % at 10 µM. AID 2599. Recombinant SENP6 catalytic domain, aminoluciferin luminescence. Q9GZR1;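 active = inhibition above about 50% at the single tested dose, limit read from the data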;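 also: plate controls were DMSO wells with enzyme for no effect and DMSO wells lacking enzyme for full effect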
SENP8 block-1 = blocks the human protease SENP8; inhibition, % at 10 µM; 330,000 compounds, 1.2% hits; purified SENP8, Z-RLRGG-aminoluciferin cleavage, luminescence; Q96LD8; AID 2540; in the data active = inhibition above about 50%
Target sequence (Q96LD8 whole entry, looked up): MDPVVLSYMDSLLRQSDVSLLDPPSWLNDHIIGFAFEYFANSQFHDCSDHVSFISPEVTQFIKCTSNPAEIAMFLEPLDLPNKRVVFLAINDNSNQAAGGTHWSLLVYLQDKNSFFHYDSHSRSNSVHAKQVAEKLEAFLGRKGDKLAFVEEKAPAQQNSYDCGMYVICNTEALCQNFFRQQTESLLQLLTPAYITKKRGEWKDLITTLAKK
HSP90 inh = blocks HSP90-mediated luciferase refolding in reticulocyte lysate; Rabbit reticulocyte lysate, luciferase refolding luminescence, 3 h; 290,000 compounds, 0.91% hits; inhibition, % at 5.6 µM; AID 1789;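 active = inhibition above the screen-wide mean plus 3 SD, computed separately per campaign, cut at about 16% in these data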;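 also: 0% = DMSO wells and 100% = 60 µM geldanamycin wells; inhibitors lower the luminescence because luciferase stays unfolded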
SENP8 block-2 = SENP8 (human) protease inhibition; Q96LD8; recombinant SENP8, Nedd8 substrate fluorescence; inhibition, % at 20 µM; 360,000 compounds, 0.64% hits; in the data active = inhibition mostly above about 40%, no sharp cut-off; inactive = mostly below about 27%
SENP1 inh conf = SENP1 (human) inhibition, single concentration confirmation | 520 compounds, 34% hits | recombinant SENP1, CyPet-SUMO1-YPet FRET cleavage | shares compounds with SENP1 FRET inh | inhibition, % at 10 µM; in the data active = inhibition mostly above about 35%, no sharp cut-off; inactive = mostly below about 32%;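 also: 0% = enzyme with DMSO and 100% = no enzyme control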
SENP1 kinetic = SENP1 (human) inhibition, kinetic confirmation; recombinant SENP1, CyPet-SUMO1-YPet FRET kinetic cleavage; inhibition, % at 10 µM; 520 compounds, 26% hits; shares compounds with SENP1 FRET inh; in the data active = inhibition mostly above about 32%, no sharp cut-off; inactive = mostly below about 29%;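 also: 0% = DMSO with enzyme and 100% = no enzyme substrate only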
Numbers without * were called inactive.

`Cc1c(O)nc(SCC(=O)Nc2ccc3c4c(cccc24)CC3)n(-c2ccc(F)cc2)c1=O` gave SENP7 block 6, SENP1 FRET inh -2, SENP6 inh 7, SENP8 block-1 -5, HSP90 inh 3 and SENP8 block-2 -16.
COc1ccc(N2CCN(C(=O)c3ccc4c(c3)NC(=O)C(CSCc3ccccc3F)N4)CC2)cc1 (stereo not given) was read as SENP1 FRET inh 33*, SENP8 block-2 32, SENP1 inh conf 6 and SENP1 kinetic 9.
Screening Cc1ccc2cc3c(N)c(C(=O)N4CCOCC4)sc3nc2c1 returned SENP7 block -1, SENP1 FRET inh 47*, SENP6 inh 0, SENP8 block-1 -7, HSP90 inh -2, SENP8 block-2 -18, SENP1 inh conf 40* and SENP1 kinetic 28.
Screening CCN(CC)CCCNC(=O)c1ccc2c3n(nc2c1)-c1ccc(Cl)cc1CO3 returned SENP7 block 1, SENP1 FRET inh -8, SENP6 inh -10, SENP8 block-1 5 and SENP8 block-2 -163.
Screening COc1cccc(C(=O)Nc2nnc(SCC(=O)NC3CC3)s2)c1 returned SENP7 block -2, SENP1 FRET inh 2, SENP6 inh -8, SENP8 block-1 0, HSP90 inh 6 and SENP8 block-2 -2.
Screening CCn1cc(C(=O)O)c(=O)c2cc(F)c(N/N=C/c3ccccc3[N+](=O)[O-])cc21 returned SENP7 block 2, SENP1 FRET inh 34*, SENP6 inh -6, SENP8 block-1 -4, HSP90 inh 3, SENP8 block-2 14, SENP1 inh conf -4 and SENP1 kinetic 0.
Screening CC(C)(C)OC(=O)N1CCN(c2ccc(CNC(=O)c3ccc(Cl)cc3)cc2)CC1 returned SENP7 block 2, SENP1 FRET inh -1, SENP6 inh -1, SENP8 block-1 -4, HSP90 inh -1 and SENP8 block-2 24.
COc1ccc(-c2ccc3c(c2)S(=O)(=O)c2cccc(C(=O)NCCOc4ccccc4)c2C3=O)cc1OC was read as SENP7 block -1, SENP1 FRET inh 59*, SENP6 inh -8, SENP8 block-1 1, SENP8 block-2 -10, SENP1 inh conf 68* and SENP1 kinetic 49*.
N#CC1=C(N2CCCCC2)c2cc3c(n2C1=O)CCCC3 was read as SENP7 block 2, SENP1 FRET inh 51*, SENP6 inh -6, SENP8 block-1 1, HSP90 inh 3, SENP8 block-2 20, SENP1 inh conf 23 and SENP1 kinetic 11.
Screening O=C1NC(=S)N/C1=C/c1cccc([N+](=O)[O-])c1O returned SENP7 block 3, SENP1 FRET inh 40*, SENP6 inh -1, SENP8 block-1 -1, HSP90 inh -5, SENP8 block-2 25, SENP1 inh conf 28 and SENP1 kinetic 15.
For COc1cc([C@H]2c3c(cc(OC)c(O)c3OC)C[C@@H](CO)[C@@H]2CO[C@@H]2O[C@H](CO)[C@@H](O)[C@H](O)[C@H]2O)cc(OC)c1O the results were SENP7 block 7, SENP1 FRET inh 40*, SENP6 inh -10, SENP8 block-1 -8, SENP8 block-2 -3, SENP1 inh conf 33* and SENP1 kinetic 22.
CC(C)CC(NS(=O)(=O)c1ccc2c(c1)oc(=O)n2C)C(=O)NCc1cccnc1 (stereo not given) was read as SENP7 block 0, SENP1 FRET inh 2, SENP6 inh 2, SENP8 block-1 8, HSP90 inh 3 and SENP8 block-2 11.
For Cc1c(C#N)c(O)[nH]c(=O)c1N=Nc1ccc(Br)cc1C(=O)O the results were SENP1 FRET inh 38*, HSP90 inh 0, SENP8 block-2 46*, SENP1 inh conf 57* and SENP1 kinetic 34*.
Screening O=C(c1cccc(Cl)c1)N1CCN(Cc2ccc3c(c2)OCO3)CC1 returned SENP7 block -8, SENP1 FRET inh 1, SENP6 inh -3, SENP8 block-1 -17, HSP90 inh 1 and SENP8 block-2 1.
`Cc1ccccc1NC(=O)CCC(=O)OCCCC(F)(F)C(F)(F)F` gave SENP7 block 4, SENP1 FRET inh 1, SENP6 inh -10, SENP8 block-1 -12, HSP90 inh -2 and SENP8 block-2 2.
